Assay results from ChEMBL document CHEMBL1142702, “Dynamic receptor-based pharmacophore model development and its application in designing novel HIV-1 integrase inhibitors” (J Med Chem, 2005).
pIC50: −log10 of the molar value.

What was measured:
[1] = target: T1, Human immunodeficiency virus type 1 integrase (Human immunodeficiency virus 1, UniProt Q7ZJM1); test: Concentration to inhibit 3' processing of wild type Human immunodeficiency virus-1 integrase
In short: (§1)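 Recombinant wild-type IN, 200 nM final, preincubated with inhibitor at 30 °C for 30 min. 20 nM 5′-32P-labeled 21-mer duplex substrate then added for 1 h. Quenched with formamide loading dye. 19-mer or strand-transfer product fraction gave percent inhibition. IC50 from log concentration versus percent inhibition.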

[2] = target: T1, Human immunodeficiency virus type 1 integrase; test: Concentration to inhibit strand transfer of wild type Human immunodeficiency virus-1 integrase; in short: as §1
[3] = target: T1, Human immunodeficiency virus type 1 integrase; test: Concentration to inhibit strand transfer of wild type Human immuno deficiency virus-1 integrase; in short: as §1
[4] = target: T1, Human immunodeficiency virus type 1 integrase; test: Concentration to inhibit 3' processing of wild type Human immuno deficiency virus-1 integrase; in short: as §1
[5] = target: T1, Human immunodeficiency virus type 1 integrase; test: Concentration to inhibit 3' processing of soluble mutant (F185K, C280S) of wild type Human immunodeficiency virus-1 integrase
In short: (§2)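 Integrase (200 nM final) is preincubated with inhibitor for 30 min at 30 °C in buffer with MOPS pH 7.2, HEPES pH 7.5, 7.5 mM MnCl2, 50 mM NaCl, BSA, DTT, 2-mercaptoethanol, glycerol, EDTA and 10% DMSO. Then 20 nM 5′-32P-labelled 21-mer duplex substrate is added for 1 h, and the reaction is quenched with formamide/EDTA dye. The fraction converted to 19-mer (3′-processing) or to strand-transfer products gives percent inhibition, and IC50 comes from log concentration versus percent inhibition.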

[6] = target: T1, Human immunodeficiency virus type 1 integrase; test: Concentration to inhibit strand transfer of soluble mutant (F185K, C280S) of wild type Human immunodeficiency virus-1 integrase; in short: as §2

SMILES	pIC50 [1]	pIC50 [2]	pIC50 [3]	pIC50 [4]	pIC50 [5]	pIC50 [6]
CCOc1ccc2[nH]c(SCC(=O)Nc3cc(C(=O)O)cc(C(=O)O)c3)nc2c1	< 4.00	< 4.00				
COC(=O)c1sccc1NC(=O)c1ccc(C(=O)Nc2ccsc2C(=O)OC)cc1	< 4.00	4.01				
O=C(c1ccccc1)c1ccc(OCC(O)COc2ccc(C(=O)c3ccccc3)c(O)c2)cc1O			< 4.00	< 4.00		
O=C(NCc1cccc(CNC(=O)C(=O)NCc2ccco2)c1)C(=O)NCc1ccco1			< 4.00	< 4.00	3.00	4.40
O=C(Nc1ccc(Cc2ccc(NC(=O)c3cccc([N+](=O)[O-])c3)c(C(=O)O)c2)cc1C(=O)O)c1cccc([N+](=O)[O-])c1	4.82	4.89				
O=C(NCc1ccco1)c1cc(C(=O)NCc2ccco2)cc(C(=O)NCc2ccco2)c1			5.10	4.43		
CCOC(=O)C(=O)NCc1ccc(/C=C2/N=C(C)C(C(=O)OCC)=C2O)o1	< 4.00	< 4.00				
Cc1ccc(NC(=O)C(=O)NCc2ccc(/C=N\NC(=O)C(=O)Nc3cc(Cl)ccc3C)o2)cc1C			< 4.00	< 4.00	3.29	4.15
CCc1cc(/C=N/CC/N=C/c2cc(CC)sc2S)c(S)s1			4.68	< 4.00	< 4.00	5.22
COC(=O)c1cc(NS(=O)(=O)c2ccc(NCc3cccnc3)c(N)c2)cc(C(=O)OC)c1			< 4.00	< 4.00		
O=C(Nc1ccc(Cc2ccc(O)c(NC(=O)c3ccccc3F)c2)cc1O)c1ccccc1F	< 4.00	< 4.00			3.69	4.48
COc1ccc2[nH]c(SCC(=O)Nc3ccc(O)c(C(=O)O)c3)nc2c1			< 4.00	< 4.00		
O=C(N/N=C/c1ccc(O)cc1O)c1cc(C2CC2)[nH]n1			4.37	3.75		
C/C(CC(=O)Nc1c(C)cc(C)cc1C)=N\NC(=O)c1ccc(O)cc1O	< 3.00	3.82				
COC(=O)C1=C(O)/C(=C\c2ccc(CNC(=O)C(=O)Nc3ccc(C)cc3)o2)N=C1C	< 4.00	4.09				

Continued, in another order:

pIC50 [1]	pIC50 [2]	pIC50 [3]	pIC50 [4]	SMILES	pIC50 [5]	pIC50 [6]
		< 4.00	< 4.00	COc1cc(/C=N/NC(=O)c2cc(C3CC3)[nH]n2)ccc1O		
< 4.00	< 4.00			CCN(CC)c1ccc(/C=N/Nc2nonc2N)c(O)c1		
		< 4.00	< 4.00	CCOC(=O)c1cc(C(=O)OCC)c(SCC(=O)Nc2ccc(Br)cc2)nc1O		
		< 4.00	< 4.00	COc1ccc(C(=O)Nc2ccc(Cc3ccc(NC(=O)c4ccc(OC)cc4)c(O)c3)cc2O)cc1		
		4.00	3.85	O=C(O)c1cc(NS(=O)(=O)c2ccc(NCCCN3CCOCC3)c([N+](=O)[O-])c2)cc(C(=O)O)c1		
4.20	4.42			O=C(Nc1ccc(Cc2ccc(NC(=O)c3cccs3)c(C(=O)O)c2)cc1C(=O)O)c1cccs1		
< 4.00	4.18			O=C(O)c1cc(NS(=O)(=O)c2ccc(NCc3ccccc3)c([N+](=O)[O-])c2)cc(C(=O)O)c1		
		3.52	3.45	COc1ccc(NS(=O)(=O)c2cccc(C(=O)Nc3ccccc3C(=O)O)c2)cc1		
